Published values from different studies.
MAP2K4: Dual specificity mitogen-activated protein kinase kinase 4 (MAP2K4, Homo sapiens, UniProt P45985)
MME: Neprilysin (MME, Homo sapiens, UniProt P08473)

| Structure (SMILES) | target | test | conditions | measurement | result |
| --- | --- | --- | --- | --- | --- |
| Cc1sc2c(c1C)C(c1ccc(Cl)cc1)=N[C@@H](CC(=O)OC(C)(C)C)c1nnc(C)n1-2 | Stimulator of interferon genes protein (STING1, Homo sapiens, UniProt Q86WV6, H232R) | thermal stability, DSF | 100 µM | ΔTm | -0.92 °C |
| COc1cc(Nc2ncc(F)c(Nc3ccc4c(n3)NC(=O)C(C)(C)O4)n2)cc(OC)c1OC | MAP2K4 | binding, competition with immobilised ligand | 10 µM | inhibition | 85% |
| CCN(CC)CCCC[C@H](NC(=O)[C@H](CC(C)C)NC(=O)[C@H](C)NC(=O)[C@H](Cc1ccccc1)NC(=O)c1ccc(C(C)(C)C)cc1)C(=O)N[C@@H](CO)C(=O)OC | Bromodomain adjacent to zinc finger domain protein 2A, bromodomain (BAZ2A, Homo sapiens, UniProt Q9UIF9) | thermal stability, DSF | 25 µM | ΔTm | -0.23 °C |
| c1ccc(C(NCCNC(c2ccccc2)c2ccccc2)c2ccccc2)cc1 | MME | enzyme activity, inhibitor | 10 µM | inhibition | 8% |
| Cc1ncc(C)n2nc(/C=C/c3nc(N4CCCC4)cc(N4CCOCC4)n3)nc12 | MME | enzyme activity, inhibitor | 10 µM | inhibition | -13% |
| C#Cc1n[nH]c2c(-c3cn([C@@H](C)c4ccccc4)c(=O)[nH]c3=O)cc(F)cc12 | Tyrosine-protein kinase JAK2 (JAK2, Homo sapiens, UniProt O60674) | enzyme activity, inhibitor | 0.1 µM | inhibition | -3% |
| Cc1nn(C)cc1-c1nc2c(N3CCN(Cc4ccc(Cl)cc4)CC3)c(Cl)cnc2[nH]1 | Phosphatidylinositol 5-phosphate 4-kinase type-2 gamma (PIP4K2C, Homo sapiens, UniProt Q8TBX8) | binding, competition with immobilised ligand | 1 µM | remaining binding | 80% |
| C#Cc1n[nH]c2c(-c3cn([C@@H](C)c4ccccn4)c(=O)[nH]c3=O)cc(F)cc12 | Proto-oncogene tyrosine-protein kinase receptor Ret (RET, Homo sapiens, UniProt P07949, V804L) | enzyme activity, inhibitor | 0.1 µM | inhibition | 4.5% |
| C[C@H](C(=O)N[C@H]1COc2ccccc2[C@@H]1S(C)(=O)=O)c1ccc(F)cc1 | MME | enzyme activity, inhibitor | 10 µM | inhibition | -1% |
| Nc1ncc(-c2nc(N3CCOCC3)nc(N3CCOCC3)n2)c(C(F)F)n1 | Citron Rho-interacting kinase (CIT, Homo sapiens, UniProt O14578) | binding, competition with immobilised ligand | 10 µM | remaining binding | 91% |
| COc1ncccc1-c1cnn2ccc(N3CCN(C(=O)OC(C)C)CC3)nc12 | MAP2K4 | binding, competition with immobilised ligand | 1 µM | remaining binding | 100% |
